Results published in ChEMBL document CHEMBL1121744, “Synthesis and antihypertensive activity of a series of 8-substituted 1-oxa-3,8-diazaspiro[4.5]decan-2-ones” (J Med Chem, 1981).
Values joined by “and” are separate entries in the source; they are usually repeats but may differ in a detail not shown here. Equal values may be shown once. Active and inactive are the calls of the source. The calls are words filed in the database; no cut-off is given here.

Tests used:
[1] = (§1) Distribution coefficient between 1-Octanol and phosphate buffer at pH7.4; format: physicochemical; settings: 1-octanol/phosphate buffer, pH 7.4
Rattus norvegicus [2] = assay: Antihypertensive activity as percentage fall in systolic blood pressure in spontaneously hypertensive rats after a period of 3 h for a dose of 50 mg/kg; format: functional, organism-based; design: dose 50 mg/kg; settings: Artery
In short: (§2)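 Male Okamoto-Aoki SHR, trained, in groups of four matched for mean systolic pressure; one group per run received water vehicle. Oral dosing in water (0.1 mL per 10 g) on two consecutive mornings. After the day-2 dose, rats were restrained at 30.0 ± 1.0 °C. Systolic pressure was read by tail cuff (inflated to 300 mmHg, first pulse) at 1–4 h. % fall is versus the untreated control group, by 1-tail t test (p ≤ 0.05).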

Rattus norvegicus [3] = assay: The antihypertensive activity as percentage fall in systolic blood pressure in spontaneously hypertensive rats after a period of 3 hr for a dose of 100 mg/kg po; format: functional, Artery; in short: as §2
Rattus norvegicus [4] = assay: Antihypertensive activity as percentage fall in systolic blood pressure in spontaneously hypertensive rats after a period of 1 hr for a dose of 50 mg/kg po; format: functional, organism-based; design: dose 50 mg/kg; settings: Artery; in short: as §2
Rattus norvegicus [5] = assay: Antihypertensive activity as percentage fall in systolic blood pressure in spontaneously hypertensive rats after a period of 2 hr for a dose of 50 mg/kg; format: functional, organism-based; design: dose 50 mg/kg; settings: Artery; in short: as §2
Rattus norvegicus [6] = assay: The antihypertensive activity as percentage fall in systolic blood pressure in spontaneously hypertensive rats after a period of 1 hr for a dose of 100 mg/kg po; format: functional, Artery; in short: as §2
Rattus norvegicus [7] = assay: The antihypertensive activity as percentage fall in systolic blood pressure in spontaneously hypertensive rats after a period of 2 hr for a dose of 100 mg/kg po; format: functional, Artery; in short: as §2
Rattus norvegicus [8] = assay: Antihypertensive activity as percentage fall in systolic blood pressure in spontaneously hypertensive rats after a period of 4 hr for a dose of 50 mg/kg; format: functional, organism-based; design: dose 50 mg/kg; settings: Artery; in short: as §2
Rattus norvegicus [9] = assay: The antihypertensive activity as percentage fall in systolic blood pressure in spontaneously hypertensive rats after a period of 4 hr for a dose of 100 mg/kg po; NS=Not significant; format: functional, organism-based; design: dose 100 mg/kg; settings: Artery; in short: as §2
Rattus norvegicus [10] = assay: Antihypertensive activity as percentage fall in systolic blood pressure in spontaneously hypertensive rats after a period of 1 hr for a dose of 50 mg/kg; format: functional, Artery; in short: as §2
[11] = as §1; format: physicochemical; settings: 1-octanol/phosphate buffer, pH 7.4; remark: listed apart in the source
In short: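 Octanol/buffer distribution measured at pH 7.4 in phosphate with sodium chloride. Either HPLC (0.004 M) or shake flask.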

Rattus norvegicus [12] = assay: Percentage fall in systolic blood pressure in spontaneously hypertensive rats after 3 h following 50 mg/kg p.o.; format: functional, Artery; settings: route oral; in short: as §2
Rattus norvegicus [13] = assay: The antihypertensive activity as percentage fall in systolic blood pressure in spontaneously hypertensive rats after a period of 4 hr for a dose of 25 mg/kg po; NS=Not significant; format: functional, organism-based; design: dose 25 mg/kg; settings: Artery; in short: as §2
Rattus norvegicus [14] = assay: The antihypertensive activity as percentage fall in systolic blood pressure in spontaneously hypertensive rats after a period of 3 hr for a dose of 25 mg/kg po; NS=Not significant; format: functional, organism-based; design: dose 25 mg/kg; settings: Artery; in short: as §2
Rattus norvegicus [15] = assay: The antihypertensive activity as percentage fall in systolic blood pressure in spontaneously hypertensive rats after a period of 2 hr for a dose of 25 mg/kg po; NS=Not significant; format: functional, organism-based; design: dose 25 mg/kg; settings: Artery; in short: as §2
Rattus norvegicus [16] = assay: Percentage fall in systolic blood pressure in spontaneously hypertensive rats after 2 hr following 50 mg/kg p.o.; format: functional, Artery; settings: route oral, 50 mg/kg; in short: as §2
Rattus norvegicus [17] = assay: The antihypertensive activity as percentage fall in systolic blood pressure in spontaneously hypertensive rats after a period of 1 hr for a dose of 25 mg/kg po; format: functional, Artery; in short: as §2
Rattus norvegicus [18] = assay: Antihypertensive activity as percentage fall in systolic blood pressure in spontaneously hypertensive rats after a period of 1 hr for a dose of 50 mg/kg po; NS=Not significant; format: functional, organism-based; design: dose 50 mg/kg; settings: Artery
In short: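 Male Okamoto-Aoki SHR, trained, in groups of four matched for systolic pressure, with a concurrent vehicle control group. Oral dosing on two consecutive mornings, in water as solution or suspension at 0.1 mL/10 g. On day 2 rats were restrained at 30.0 ± 1.0 °C. Tail-cuff systolic pressure, four traces per rat, read at each hour. Per cent fall versus control; 1-tail t test, p ≤ 0.05.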

CC1NC(=O)OC12CCN(CC(O)C1COc3ccccc3O1)CC2 (configuration not stated)
logD [1]: 1.21 | Decrease in blood pressure (Rattus norvegicus [2]): Not significant | Decrease in blood pressure (Rattus norvegicus [3]): 14% | Decrease in blood pressure (Rattus norvegicus [4]): Not significant | Decrease in blood pressure (Rattus norvegicus [5]): Not significant | Decrease in blood pressure (Rattus norvegicus [6]): 15% | Decrease in blood pressure (Rattus norvegicus [7]): 15% | Decrease in blood pressure (Rattus norvegicus [8]): Not significant | Decrease in blood pressure (Rattus norvegicus [9]): inactive

CC(C)N1CC2(CCN(CC(O)C3COc4ccccc4O3)CC2)OC1=O (configuration not stated)
Decrease in blood pressure (Rattus norvegicus [10]): 26% | logD [11]: 2.05 | Decrease in blood pressure (Rattus norvegicus [12]): 16% | Decrease in blood pressure (Rattus norvegicus [13]): inactive | Decrease in blood pressure (Rattus norvegicus [14]): inactive | Decrease in blood pressure (Rattus norvegicus [15]): inactive | Decrease in blood pressure (Rattus norvegicus [16]): 20% and 16% | Decrease in blood pressure (Rattus norvegicus [17]): 14%

CCN1CC2(CCN(CCc3c[nH]c4ccccc34)CC2)OC1=O
Decrease in blood pressure (Rattus norvegicus [2]): Not significant | logD [11]: 1.92 | Decrease in blood pressure (Rattus norvegicus [18]): inactive | Decrease in blood pressure (Rattus norvegicus [5]): Not significant | Decrease in blood pressure (Rattus norvegicus [8]): Not significant
